# Source: PubChem
# An excerpt weighted towards active compounds, which were near 2.3% of everything screened.
# V1R ag counter = V1a receptor agonism, counter-screen for OXTR agonists; P37288; CHO-V1R cells, Fluo-8 calcium fluorescence, agonist mode; 0% DMSO, 100% 3 nM vasopressin; activation, % at 3 µM; 320,000 tested, 0.25% active;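 active = activation above the mean activation of all tested compounds plus 3 SD, per screening run, cut at about 20% in these data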;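 note: signal is peak over basal fluorescence ratio across a 100 second FLIPR read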
# Target sequence (P37288 whole entry, looked up): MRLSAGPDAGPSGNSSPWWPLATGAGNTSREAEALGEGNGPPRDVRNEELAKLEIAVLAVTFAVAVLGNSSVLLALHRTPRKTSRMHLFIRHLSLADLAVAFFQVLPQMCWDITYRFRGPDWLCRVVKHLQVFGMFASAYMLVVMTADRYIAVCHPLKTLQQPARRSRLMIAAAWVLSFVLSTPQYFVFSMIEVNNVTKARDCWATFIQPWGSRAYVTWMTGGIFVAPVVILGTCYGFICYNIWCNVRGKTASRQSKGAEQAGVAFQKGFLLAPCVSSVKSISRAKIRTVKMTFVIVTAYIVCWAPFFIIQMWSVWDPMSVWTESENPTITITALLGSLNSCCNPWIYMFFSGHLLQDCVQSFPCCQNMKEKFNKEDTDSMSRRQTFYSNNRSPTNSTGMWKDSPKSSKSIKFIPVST
# TAAR1 antagonist = human TAAR1 antagonism | Q96RJ0 | CHO RD-HGA16 TAAR1, Fluo-8 calcium fluorescence, antagonist | inhibition, % at 3 µM | 360,000 tested, 1.5% active;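 active = inhibition above a per-plate cutoff, the mean inhibition of test compounds on that plate plus 3 SD, cut at about 49% in these data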;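 note: 0% = DMSO plus EC80 beta-PEA response and 100% = DMSO alone without agonist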
#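 Material: CHO RD-HGA16 cells bearing hTAAR1; compound dosing: one-point dosing, 3 µM nominal final; schedule: dye loading 75 min at 37 °C, then 30 min room temperature; measured by: calcium fluorescence with Fluo-8; control set: vehicle and agonist controls; replication: n of 1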
# OXTR potentiate = potentiators of human oxytocin receptor; CHO-OTR cells, Fluo-8 calcium fluorescence, potentiator mode; 0% = oxytocin EC15, 100% = EC100; P30559; activation, % at 3 µM; 320,000 tested, 0.061% active;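 active = activation above that plate's cutoff, the mean activation of tested compounds plus 3 SD, cut at about 6.6% in these data, passing the limit was not always enough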;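 note: 100% uses oxytocin at 75 nM as the full agonist control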
#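 Replication – single well per compound, singlicate · Assay system – CHO cell line stably expressing human OTR · Timing – 6 min pre-incubation, 100 s read · Measure – normalized max/min fluorescence ratio, % activation · Doses – 3.0 µM, one dose · Detection – Fluo-8 calcium dye fluorescence · Probe or stimulus – oxytocin near EC15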
# OXTR ag = activates the human oxytocin receptor | P30559 | CHO-OTR cells, Fluo-8 calcium fluorescence; normalized: DMSO 0%, oxytocin 100% | activation, % at 3 µM | 320,000 tested, 0.32% active;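 active = activation above the mean of all tested compounds plus 3 SD, cutoff set per screening run, cut at about 20% in these data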;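 note: peak over basal fluorescence ratio from a 100 s FLIPR kinetic read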
# TAAR1 agonist = human TAAR1 agonism; Q96RJ0; CHO RD-HGA16 TAAR1, Fluo-8 calcium fluorescence; vehicle wells 0%, saturating PEA agonist 100%; activation, % at 3 µM; 360,000 tested, 0.99% active; AID 624467;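 active = activation above the mean activation of all test compounds in the run plus 3 SD, cut at about 38% in these data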
#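 Test system: RD-HGA16 (CHO) cells co-expressing Gα16 and hTAAR1 | Doses: Single dose, 3 µM | Schedule: 17-24 h seeding, 75 min 37 °C dye, 30 min RT | Evaluation: % activation from peak over basal fluorescence ratio, DMSO-to-PEA scaled | Technique: Kinetic Fluo-8 calcium fluorescence | Benchmarks: Low control DMSO, high control PEA (EC100)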
# TAAR1 nonsel count = nonselective antagonist in TAAR1 antagonist counter-screen; inhibition, % at 3 µM; 2,400 tested, 77% active; AID 651780; counterscreen cell line, calcium fluorescence, antagonist mode; shares compounds with TAAR1 antagonist; in the data active = inhibition above about 22%;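 note: CHO-Ga16 host cells stimulated with ATP at an EC80 level; 0% = agonist EC80 plus vehicle and 100% = vehicle without agonist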
# TAAR1 ant conf = confirmation of human TAAR1 antagonists | shares compounds with TAAR1 antagonist | AID 651785 | 2,400 tested, 40% active | inhibition, % at 3 µM | TAAR1-expressing cells, fluorescence antagonist read-out; in the data active = inhibition above about 49%;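 note: CHO-Ga16 host cells challenged with agonist PEA near its EC80; 0% = agonist at EC80 plus vehicle and 100% = vehicle with no agonist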
# Ga16 nonsel ag = nonselective Ga16 agonist in TAAR1 antagonist counter-screen | shares compounds with TAAR1 antagonist | Ga16-expressing cells, calcium fluorescence, agonist counterscreen | activation, % at 3 µM | 2,400 tested, 18% active; in the data active = activation above about 12%;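 note: 0% = vehicle wells and 100% = saturating stimulus response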
# TAAR1 ag counter = TAAR1 agonism, antagonist counter-screen; shares compounds with TAAR1 antagonist; hTAAR1 cell line, fluorescence activation, agonist mode; activation, % at 3 µM; 2,400 tested, 2% active; AID 651955; in the data active = activation above about 37%;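 note: CHO cells stably expressing TAAR1 with calcium dye readout; 0% = DMSO vehicle and 100% = full agonist response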
# The depositor's hits bear a star; . = no result given.
SMILES,V1R ag counter,TAAR1 antagonist,OXTR potentiate,OXTR ag,TAAR1 agonist,TAAR1 nonsel count,TAAR1 ant conf,Ga16 nonsel ag,TAAR1 ag counter
Cc1ccc(N(CC(=O)Nc2ccccc2C(=O)NCc2ccco2)S(=O)(=O)c2ccccc2)cc1C,2,14,-11,2,2,.,.,.,.
COc1ccc(CCC(=O)NCCS(=O)(=O)N2CCN(c3ccccc3OC)CC2)cc1,10,59*,-13,10,17,34*,52*,14*,13
O=C(Nc1cccc(Cl)c1)N(Cc1nc2ccccc2c(=O)[nH]1)Cc1cccs1,1,51*,0,1,10,30*,44,10,12
COc1cc(NC(=O)c2ccc(-c3cccc(F)c3)o2)ccc1NC(=O)c1ccccc1Cl,1,55*,-5,0,8,23*,37,3,2
CC(C(=O)NC1CCCC1)N(Cc1ccco1)C(=O)c1snc(C(=O)NC2CCCC2)c1N (centres undefined),-1,8,-5,-3,7,.,.,.,.
O=C1CC(c2ccco2)Cc2c1cnn2-c1nc2ccccc2s1 (centres undefined),1,1,4,1,0,.,.,.,.
COCCNC(=O)c1cccc2c(-c3cccc(C(N)=O)c3)coc12,.,-20,.,.,0,.,.,.,.
CC1(C)CC[C@@]23CC[C@]4(C)[C@@](OC2=O)(C3C1)[C@H]1O[C@H]1C1[C@@]2(C)CC[C@H](O)C(C)(C)C2CC[C@]14C (some centres undefined),1,.,-2,3,.,.,.,.,.
CCOC(=O)CNC(=S)N(Cc1ccco1)Cc1ccccc1Cl,-1,-3,-1,-2,4,.,.,.,.
O=C(CCCOc1ccc(Cl)cc1Cl)N1CCCc2ccccc21,1,50*,-13,-1,6,14,12,0,-1
COc1ccc(C(=O)Nc2nc(CC(=O)NCc3c(F)cccc3F)cs2)cc1,.,71*,.,.,13,25*,50*,14*,12
COc1cccc2cc(CC(=O)c3cc(C)ccc3C)c(=O)oc12,1,58*,-9,0,10,29*,49*,6,4
COc1ccc(NS(=O)(=O)c2cccc(C(=O)N/N=C/c3cn(-c4ccccc4)nc3-c3ccccc3)c2)cc1,-1,-20,-1,-1,2,.,.,.,.
C=CC[C@@H](CC(=O)N[C@H](CO)Cc1ccccc1)C(=O)N[C@H](COC(=O)[C@@H](CC=C)Cc1ccc(F)cc1)Cc1c[nH]c2ccccc12,3,86*,-10,3,28,38*,51*,5,15
CCN=C1SC(C(=O)Nc2cccc(OCC)c2)CC(=O)N1CC (centres undefined),6,74*,-4,-1,19,36*,60*,8,11
COc1cc(C(=O)OCC(=O)Nc2sccc2C(N)=O)cc(OC)c1OC,1,37,-11,1,22,.,.,.,.
Cc1cccc(NC(=O)C2CCN(S(=O)(=O)c3c(C)c(C)cc(C)c3C)CC2)n1,0,78*,-12,-2,0,24*,50*,5,7
CN(C(=O)COC(=O)/C=C/c1ccc(S(=O)(=O)N2CCc3ccccc32)cc1)C1CCS(=O)(=O)C1 (centres undefined),1,101*,-3,1,0,7,11,3,4
CC(=O)Oc1ccc(C(=O)Cc2ccc3ccccc3n2)c(O)c1C,3,-13,2,2,3,.,.,.,.
COc1ccc2ccccc2c1/C=N/NC(=O)c1nnn(-c2nonc2N)c1CN(C)C,0,-3,-9,-1,2,.,.,.,.
COc1ccc(Br)cc1CN(C)C(=O)c1ccccc1OCc1c(C)noc1C,0,57*,-5,-2,9,23*,33,7,4
O=C1N[C@@H](c2ccccc2)COC(=O)[C@@H](Cc2ccc(F)cc2)C/C=C\C[C@H]1CC(=O)N(CCO)Cc1ccccc1,4,59*,-7,2,31,37*,58*,14*,13
COc1ccc(C2=NS(=O)(=O)N(C)C(C(=O)N3CCc4ccccc4C3)=C2)cc1OC,4,68*,-23,8,24,40*,50*,11,51*
NC(=O)c1nsc(C(=O)N(c2ccccc2)C(C(=O)NCc2ccc(F)cc2)c2ccco2)c1N (centres undefined),6,68*,-13,4,17,21*,53*,9,40*
CCN(CC)S(=O)(=O)c1cccc(C(=O)OCC(=O)NCc2ccccc2OC)c1,1,34,-5,-1,9,.,.,.,.
SMILES,V1R ag counter,TAAR1 antagonist,OXTR potentiate,OXTR ag,TAAR1 agonist,TAAR1 nonsel count,TAAR1 ant conf,Ga16 nonsel ag,TAAR1 ag counter
O=C(NCc1ccco1)c1cc(-c2cccs2)nc2ccccc12,0,62*,-5,0,12,27*,42,6,3
CC(C)(C)c1ccc(-c2nc(-c3ccncc3)no2)cc1,0,106*,-5,-1,-3,15,19,13*,26
CCOC(=O)C1=C(COC(=O)/C=C/c2cccc(OC)c2)NC(=O)NC1C (centres undefined),3,67*,-11,3,17,22*,53*,9,14
O=C(/C=C/c1ccccc1)NC(=S)Nc1ccc(CN2CCOCC2)cc1,4,58*,-15,2,17,41*,48,10,9
O=C(Nc1c2c(nn1-c1ccccc1)CS(=O)C2)c1ccc(S(=O)(=O)N2CCOCC2)cc1 (centres undefined),1,51*,-1,1,2,5,0,2,7
CCOc1ccc2[nH]c(C(=O)N/N=C/c3ccc(OC)cc3)cc2c1,.,70*,.,.,9,22*,55*,8,5
CCOC(=O)CN1C(=O)CC(c2ccc([N+](=O)[O-])cc2)C1=O (centres undefined),2,-13,3,0,5,.,.,.,.
O=C(c1cc(-c2cccnc2)nc2ccccc12)N1CCN(S(=O)(=O)c2cccs2)CC1,2,51*,-6,-1,17,22*,34,6,5
Cc1cc(C(=O)OCC(=O)Nc2cccc(S(=O)(=O)N(C)C)c2)c2ccccc2n1,7,-34,-4,4,4,.,.,.,.
N=c1sccn1CC(=O)Nc1ccc(Cl)cc1[N+](=O)[O-],1,-15,-5,1,3,.,.,.,.
CCc1nnc(N/N=C/c2cc(Br)c(O)cc2O)n1N,0,-15,4,1,7,.,.,.,.
CC(C)[C@H](NS(=O)(=O)c1ccc2c(c1)OCCO2)C(=O)OCC(=O)Nc1cc(Cl)ccc1Cl,5,76*,-7,4,21,39*,61*,11,11
